ChEMBL document CHEMBL4513216, “Probing the Open Global Health Chemical Diversity Library for Multistage-Active Starting Points for Next-Generation Antimalarials” (ACS Infect Dis, 2020)

test: Toxicity liver stage against HepG2, at 10uM; format: cell-based; parameters: test concentration 10 uM, cell line HepG2-A16-CD81EGFP; conditions: human, HepG2-A16-CD81EGFP cells; read-out: INHIBITION
Outline: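 Uninfected HepG2-A16-CD81EGFP cells, 3 × 10^3 per well, 1536-well, plated on prespotted compound at 10 μM final, parasite-free screening media added to match infected plates; puromycin 10 μM positive, DMSO 0.5% negative; run in parallel with 48 h PbLuc assay at 37 °C, 5% CO2; viability by CellTiter-Glo luminescence, normalized to controls.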

SMILES | cytotoxicity at 10 µM
COc1ccc(CNC[C@H]2COCc3nc4cccnc4n32)cc1 | -0.61%
CC(=O)N1CC[C@H]2CC(=O)N(C3CC3)CC[C@H]2C1 | -0.434%
COCCNc1nc(N2CCCC2)nc2nccnc12 | 0.649%
Cc1occc(=O)c1OCc1noc(C(=O)NC2CCCC2)n1 | 0.618%
COc1cc2c(cc1OC)C(=O)C(Sc1nncn1C)C2 (stereo not drawn) | -5.65%
COc1ccc(NC(=O)c2nc(C)sc2C(C)C)cn1 | 0.847%
Cc1cc(C(=O)Nc2n[nH]c(C3CC3)n2)c2c(C)noc2n1 | -1.86%
CC(=O)c1c(C)nn(CC(=O)Nc2ccc(Br)cc2)c1C | -9.87%
Cc1nccn1-c1ccc(=O)n(CCNC(=O)c2c(F)cccc2Cl)n1 | -9.98%
COc1ccc(OC)c(-c2cc(C(=O)NCC3(CO)CC3)n(C)n2)c1 | -2.46%
O=C(O)CC(CC(=O)NCCc1cccs1)c1cccs1 (stereo not drawn) | -11.4%
COc1c2ccc(C(=O)NCCCn3ncccc3=O)cc2nn1C | 0.905%
CC(=O)N1CCc2[nH]c(=O)ccc2C1 | 0.351%
Cc1occc1C(=O)N1CCn2c(Cn3cncn3)cnc2C1C (stereo not drawn) | -5.17%
CC(C)CCN1C2(CCN(C(=O)N(C)C)C2)c2ccccc2S1(=O)=O (stereo not drawn) | 2.11%
Cc1cccc(C(=O)N2CCC3(CC(C(=O)N(C)C(C)C)=NO3)C2)c1 (stereo not drawn) | -127%
CCOC(=O)N1CCN(c2nc(NCCO)c3ccccc3n2)CC1 | -1.32%
Cc1ccc(N2N=C(C(=O)O)S(=O)(=O)c3cccnc32)cc1 | -8.87%
CC(C)n1[nH]c(=O)c2c1NC(=O)CSC2c1ccc(OCC(N)=O)cc1 (stereo not drawn) | 8.46%
COCC(=O)NCCn1ccc2c(OC)cccc21 | 3.07%
O=C(COc1coc(CN2CCOCC2)cc1=O)c1ccc(Cl)cc1 | -10.6%
c1ccc(O[C@H]2CC[C@H]3[C@H]2OCCN3Cc2nccs2)nc1 | -12.6%

SMILES | cytotoxicity at 10 µM
c1nc2c(c(C3CC3)n1)CCN(Cc1ccoc1)CC2 | -22.7%
CC(C(=O)N1CCN(c2ccc(F)cc2)CC1)n1cc(Br)cn1 (stereo not drawn) | 9.35%
COCCNC(=O)CN1CC=C(n2c(C)nc(=O)c3ccccc32)CC1 | -5.45%
CC(=O)N1CCCC1(C(=O)N1CCCC1)c1cnccn1 (stereo not drawn) | 0.142%
Cn1ncc(Cl)c1C(=O)NCCN1CCC(O)(c2ccc(F)cc2)CC1 | 4.71%
Cn1cnc(NC(=O)C2CC(=O)N(c3cccc(F)c3)C2)n1 (stereo not drawn) | 4.28%
Cc1ccc(S(=O)(=O)N2CC[C@@H]3C[C@H](NC(=O)c4n[nH]cc4Cl)[C@@H]32)cc1 | 4.31%
COCC(=O)N[C@@H]1CN(Cc2c[nH]nc2-c2cccs2)C[C@H]1O | 1.48%
CCC(CN1CCCC1)NC(=O)Cc1c(C)[nH]c2cc(C)cc(C)c12 (stereo not drawn) | 2.73%
CCC(CN1CCOCC1)NC(=O)Cc1c(C)[nH]c2cc(C)cc(C)c12 (stereo not drawn) | 19.6%
CC(C)c1ncc(CN2CCOC(C(=O)Nc3ccccc3)C2)cn1 (stereo not drawn) | -25.3%
Cc1ccc(-c2cc(N)c(=O)n(CC(=O)NC3CCCC3)n2)s1 | -20.3%
CC(=O)N1CCCC(Cc2cnc(C(=O)N3CCC(C)CC3)cn2)C1 (stereo not drawn) | 4.82%
COCCOCCSc1nnc(Cc2ccccc2F)o1 | 14.5%
Cc1nccn1-c1ccc(NS(=O)(=O)c2cccnc2)cn1 | -4.73%
CCn1ccnc1CN1CCCN(C(=O)C2(C#N)CCCCC2)CC1 | 3.75%
Cc1ccc(C(=O)N2CCN(c3ncnc4nc(N)ccc34)CC2)o1 | 7.55%
CC(C)CC(CCO)CNC(=O)N1CCOC2(CCCC2)C1 (stereo not drawn) | 6.37%
CCc1noc(C(C)N2CCN(CCc3ccncc3)CC2)n1 (stereo not drawn) | 1.6%
CCc1ncnc(N2CCOCC2CCO)c1F (stereo not drawn) | -2.56%
CSc1ccc(C(C)NC(=O)c2cc(C)on2)cc1 (stereo not drawn) | 6.01%
Cc1nnc(NCC2(c3ccccc3)CCOCC2)c(C#N)c1C | 7.35%

SMILES | cytotoxicity at 10 µM
Cc1ccc(CNC(=O)NC2CCCN(c3ncccn3)C2)cn1 (stereo not drawn) | 3.08%
CN(Cc1nccn1CC(F)(F)F)C(=O)c1ccc2c(c1)OCO2 | 1.09%
COCCCn1ccc(NC(=O)NCCCNc2ccccc2)n1 | 4.97%
Cc1ncsc1CNC(=O)N1CCN(Cc2ccccc2)CC1C (stereo not drawn) | -131%
Cn1nnc2c1CCN(C(C(=O)N1CCCCC1)c1ccccc1)C2 (stereo not drawn) | -2.56%
O=c1oc2ccccc2n1CCCN1CCCC1c1ccc(O)cc1 (stereo not drawn) | 7.87%
O=C(CCn1nnc2ccccc2c1=O)N(CC1CCOC1)C1CC1 (stereo not drawn) | -8.5%
COCCn1cc(NCc2cn(C)nc2-c2ccncc2)cn1 | 2.03%
Cc1cccc(N2CCN(C(=O)Cc3ccccc3O)C(C)C2)n1 (stereo not drawn) | 13.5%
O=C(C1CC(=O)N(c2ccccc2Br)C1)N1CCC2(CC1)OCCO2 (stereo not drawn) | 11.3%
COc1cc(C)nc(N2CCN(C(=O)CCc3nccs3)CC2)n1 | -15.8%
O=C(NCC1CC1)Nc1cccc(N2CCN(CC3CC3)CC2)c1 | -13.3%
c1ccc(CO[C@@H]2CN(Cc3ccoc3)[C@@H]3COC[C@@H]32)nc1 | -105%
CCN(Cc1nccn1C)C(=O)c1ccc(NCc2ccccc2)nc1 | -14.3%
CCn1cc(CN2CCC(CN3CCCCC3)CC2)cc1C#N | -5.77%
CN(CCC(O)c1ccccc1)c1cc(C2CC2)ncn1 (stereo not drawn) | -141%
COCCNCC1(O)CCCN(Cc2ccc(F)c(F)c2)C1=O (stereo not drawn) | 3.93%
O=C(CCCn1cncn1)N1CCC2(CCCN(CC3CC3)C2=O)C1 (stereo not drawn) | -0.611%
CCCc1cc(C(=O)N(C)Cc2cccc3cnccc23)n(C)n1 | 0.109%
N#Cc1cccc(N2CCC3(CCC(=O)N(CC4CCCO4)C3)CC2)n1 (stereo not drawn) | 4.11%
O=C(NCCc1csc(-c2cnccn2)n1)c1cnn[nH]1 | 6.46%
CC(C)[C@H]1CN(Cc2ccncc2)C[C@@H]1NC(=O)C1(C#N)CCOCC1 | -4.81%

SMILES | cytotoxicity at 10 µM
CC(C)n1cnnc1CCNCc1cn(CCC(N)=O)c2ccccc12 | -3.81%
CCNc1ncc(C(=O)N2Cc3nc(C)[nH]c(=O)c3C2)cn1 | -2.19%
C/C(=C\c1ccco1)CN(C)C(C)Cc1ccccn1 (stereo not drawn) | 1.89%
O=C1O[C@@H]2CN(Cc3ccccc3)C[C@@H]2N1CCCN1CCOCC1 | -1.18%
c1cnn(Cc2nnc(C3CCN(C4CCOCC4)CC3)n2C2CC2)c1 | -15.2%
CC(=O)NCCC1CCCCN1S(=O)(=O)c1cccc(C#N)c1 (stereo not drawn) | -10.8%
CCn1c(Cn2cncn2)nnc1C1CCN(Cc2ccc(C)o2)CC1 | -12.9%
COCc1cn([C@@H]2c3ccccc3C3(CCNCC3)[C@H]2O)nn1 | 1.2%
CSCCC(=O)N1CCC(Oc2cc(C)ccc2F)(C(=O)O)CC1 | -6.02%
O=C(c1coc(COc2cccc(F)c2)n1)N1CC[C@H](O)[C@@H](O)C1 | -11%
CN(C(=O)C1CCCCC1)[C@@H]1CCC[C@@H](N2CCOCC2)[C@@H]1O | -6.33%
O=C(CN1CCOC(Cn2cccn2)C1)NCCc1cccs1 (stereo not drawn) | -11.3%
Cc1cccc(OCCNC(=O)CN2CCCC2c2noc(C)n2)c1 (stereo not drawn) | -8.6%
CCOCC(O)CN1CCN(C(=O)c2cnc3n[nH]c(C)c3c2)CC1 (stereo not drawn) | -7.69%
COc1ccc(Cl)cc1C(=O)N1CCCC(n2nc(C)nc2C)C1 (stereo not drawn) | -4.53%
COc1ccc(C2CCCN2C(=O)c2csc(NC(C)=O)n2)cc1 (stereo not drawn) | -5.82%
CC(NC(=O)Nc1cccnc1N1CCCC1)c1nncn1C (stereo not drawn) | -10.1%
COc1cccc(CCC(=O)N2CCCC(n3cc(C)cn3)C2)c1 (stereo not drawn) | 4.28%
CCn1cc(CN2CCCN(C(=O)Cc3ccc(C)nc3)CC2)cn1 | -3.87%
OCC1CCCN1c1cc(N2CCN(c3ccccn3)CC2)ncn1 (stereo not drawn) | 3.97%
O=C(CCN1CCCC1)Nc1c2c(cc3c1CCC3)CCC2 | 6.3%
Cc1occc1C(=O)N1CCc2c(CNS(C)(=O)=O)cncc2C1 | 8.68%

SMILES | cytotoxicity at 10 µM
O=C1CCCN1Cc1nnn2c1CN(c1cccnc1)CCC2 | 3.48%
CCOCC1CN(C(=O)c2cnccn2)Cc2cnn(CC3CC3)c21 (stereo not drawn) | -69.6%
COc1cc(COCC2CCN(Cc3ccccn3)CC2)cc(OC)c1 | -3.36%
CC(=O)NCC(=O)N1CCOC2(CCCN(c3cccnc3)C2)C1 (stereo not drawn) | -12.8%
Cc1noc(C)c1CN1CC[C@H]2[C@@H]1CCC(=O)N2CC1CCOCC1 | -1.38%
c1cncc(CN2CCC(c3ccc4c(c3)OCO4)CC2)c1 | -0.415%
CS(=O)(=O)NC[C@]12COC[C@H]1CN(CC1CCCC1)C2 | 1.52%
CCN1CCc2cc(-c3cncn3CC(=O)NC(C)(C)C)ccc21 | -18.9%
COCC1CC2(CCN(C(=O)c3cc(C)oc3C)CC2)CN1C(C)C (stereo not drawn) | -11.4%
Cn1cc(C[C@H]2[C@H](O)CCN2CC2CCOCC2)cn1 | -65.7%
O=C(c1cocn1)N1C[C@@H]2CN(CC3CC3)CCO[C@@H]2C1 | -2.29%
CN(C)C(=O)N1Cc2ncn(C)c2C(COCC2CCOCC2)C1 (stereo not drawn) | -69.9%
CC(=O)NCC(=O)N1CCN(CCN(C)C)c2ncccc2C1 | -104%
O=C(O)c1c(-c2cccnc2)ncc2c1CCN(Cc1cccnc1)C2 | -3.14%
NC(=O)COc1ccc(CNCc2ccc(F)cc2F)cc1 | -14.4%
COc1ccc(CC(=O)N2Cc3nccn3CC(CN(C)C)C2)cc1 (stereo not drawn) | -116%
O=C(C1CC=CC1)N1CCc2c(COCc3ccncc3)cncc2C1 | -7.79%
O=C1CO[C@@H]2CN(Cc3ccsc3)C[C@H]2N1Cc1ccncc1 | -73%
O=C(NC[C@H]1OC[C@@H]2CCN(Cc3ccco3)C[C@@H]21)c1ccnnc1 | -143%
CC(C)n1c(=O)[nH]c2cn(-c3ccccc3)c(=O)n21 | -7.01%
